From ChEMBL document CHEMBL4673180, “Synthesis of quinone imine and sulphur-containing compounds with antitumor and trypanocidal activities: redox and biological implications” (RSC Med Chem, 2020)
Activity calls are given as the source filed them. The rule behind the calls is not given here.

Legend:
[1] = Selectivity index, ratio of LC50 for cytotoxicity against albino Swiss mouse peritoneal macrophages to IC50 for Antitrypanosomal activity against Trypanosoma cruzi Y strain bloodstream trypomastigotes assessed as lysis of parasite in presence of 5 % mouse blood; format: toxicity
Method in brief: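 Y-strain bloodstream trypomastigotes came from infected albino mice at peak parasitaemia and were purified by differential centrifugation. They were resuspended at 10^7/mL in RPMI with 10% mouse blood and mixed 1:1 with compound at twice the final concentration (DMSO ≤0.4%). Incubation was 24 h at 4 °C (5% blood per footnote).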

[2] = Selectivity index, ratio of LC50 for cytotoxicity against albino Swiss mouse peritoneal macrophages to IC50 for Antitrypanosomal activity against Trypanosoma cruzi Y strain bloodstream trypomastigotes assessed as lysis of parasite in absence of mouse blood; format: toxicity
Method in brief: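 Y-strain bloodstream trypomastigotes came from infected albino mice at peak parasitaemia and were purified by differential centrifugation into RPMI. They were exposed 24 h at 37 °C without blood to compound (DMSO ≤0.4%).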

[3] = Cytotoxicity against albino Swiss mouse peritoneal macrophages assessed as reduction in cell viability incubated for 24 hrs by Presto blue assay; format: tissue-based, Macrophage; settings: read-out: LC50
Method in brief: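 Primary peritoneal macrophages from Albino Swiss mice were seeded at 2.5 × 10^4 cells per well in RPMI-1640 (pH 7.2, 10% FBS, 2 mM glutamine) and grown 24 h at 37 °C. They were then treated 24 h at 37 °C with compound from DMSO stock (final DMSO ≤0.4%).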

Trypanosoma cruzi [4] = assay: Antitrypanosomal activity against Trypanosoma cruzi Y strain bloodstream trypomastigotes assessed as lysis of parasite in absence of mouse blood incubated for 24 hrs by Neubauer chamber method; format: functional, organism-based
Method in brief: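 T. cruzi Y strain bloodstream trypomastigotes came from infected albino mice at peak parasitaemia and were purified by differential centrifugation. They were exposed to compounds for 24 h at 37 °C without blood. Parasites were counted in a Neubauer chamber, and IC50 is the concentration lysing 50% of parasites. Values are mean ± SD of at least three independent experiments.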

Trypanosoma cruzi [5] = assay: Antitrypanosomal activity against Trypanosoma cruzi Y strain bloodstream trypomastigotes assessed as lysis of parasite in presence of 5 % mouse blood incubated for 24 hrs by Neubauer chamber method; format: functional, organism-based
Method in brief: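 Y strain bloodstream trypomastigotes came from infected albino mice at peak parasitaemia, purified by differential centrifugation, in RPMI at 10^7 cells/mL with 10% mouse blood. They were mixed 1:1 with compound at twice the final concentration (5% blood final), 24 h at 4 °C, with DMSO ≤0.4% final. Neubauer chamber counting; IC50 is 50% lysis; at least three independent experiments.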

K562 [6] = assay: Cytotoxicity against human K562 cells assessed as reduction in cell viability after 72 hrs by MTT assay; format: functional, cell-based; settings: K562, 72 h
Method in brief: (§1)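 Cells were grown in medium with 10% FBS, 2 mM L-glutamine, penicillin and streptomycin at 37 °C, 5% CO2. Seeding per well was 0.1 × 10^6 for leukaemia, PC3, L929 and NCI-H460, and 0.7 × 10^5 for HCT-116. Compounds in DMSO (0.1% final) were applied for 72 h. MTT (0.5 mg/mL) was added for 3 h, formazan dissolved in DMSO, and absorbance read at 550 nm. IC50 by nonlinear regression; three independent experiments in triplicate.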

[7] = Selectivity index, ratio of IC50 for mouse L929 cells to IC50 for human HCT116 cells after 72 hrs by MTT assay; format: toxicity; settings: L929 cells versus HCT116 cells, read-out: Ratio IC50
Method in brief: (§2)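 Both cell types were kept in medium with 10% FBS, 2 mM L-glutamine and penicillin/streptomycin at 37 °C, 5% CO2. Seeding was 0.7 × 10^5 cells per well for HCT-116, 0.1 × 10^6 for the other lines. Cells got compound in DMSO (0.1% final) for 72 h, then 0.5 mg/mL MTT for 3 h, with formazan read at 550 nm. IC50 came from nonlinear regression over three independent experiments in triplicate. SI is the L929 IC50 divided by the cancer-line IC50.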

HCT-116 = assay: Cytotoxicity against human HCT-116 cells assessed as reduction in cell viability after 72 hrs by MTT assay; format: functional, cell-based; settings: HCT-116, 72 h; method in brief: as §1
K562 [8] = assay: Induction of reactive oxygen species generation in human K562 cells at 40 uM measured after 3 hr by H2DCFDA probe-based flow cytometry; format: functional, cell-based
Method in brief: (§3)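 K-562 cells were pre-loaded with 10 μM CM-H2DCFDA for 1 h in the dark at 37 °C/5% CO2, washed with PBS, then incubated with compound in fresh medium for 1 or 3 h. Cells were resuspended in PBS with 1 μg/mL propidium iodide and analysed by flow cytometry on ice. DCF fluorescence (ex 490/em 525 nm) was read in PI-negative cells, 10 000 events per sample. Menadione 20 μM and H2O2 150 μM were positive controls. Mean ± SEM of three independent experiments.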

NCI-H460 = assay: Cytotoxicity against human NCI-H460 cells assessed as reduction in cell viability after 72 hrs by MTT assay; format: functional, cell-based; settings: NCI-H460, 72 h
Method in brief: as §1, with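 “CO2.” for “CO2. Seeding per well was 0.1 × 10^6 for leukaemia, PC3, L929 and NCI-H460, and 0.7 × 10^5 for HCT-116.”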

[9] = Cytotoxicity against human Lucena1 cells assessed as reduction in cell viability after 72 hrs by MTT assay; format: functional, cell-based; settings: Lucena 1, 72 h; method in brief: as §1
[10] = Selectivity index, ratio of IC50 for mouse L929 cells to IC50 for human Lucena1 cells after 72 hrs by MTT assay
Method in brief: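 Selectivity index is the ratio of IC50 in murine L929 fibroblasts to IC50 in Lucena 1 cells, each measured by 72 h MTT assay (absorbance 550 nm). IC50 values came from nonlinear regression of three independent experiments in triplicate.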

[11] = Selectivity index, ratio of IC50 for mouse L929 cells to IC50 for human PC3 cells after 72 hrs by MTT assay; format: toxicity; settings: L929 cells versus PC3 cells, read-out: Ratio IC50; method in brief: as §2
[12] = Selectivity index, ratio of IC50 for mouse L929 cells to IC50 for human HL-60cells after 72 hrs by MTT assay; format: toxicity; settings: L929 cells versus HL-60 cells, read-out: Ratio IC50; method in brief: as §2
[13] = Selectivity index, ratio of IC50 for mouse L929 cells to IC50 for human NCI-H460 cells after 72 hrs by MTT assay; format: toxicity; settings: L929 cells versus NCI-H460 cells, read-out: Ratio IC50; method in brief: as §2
L929 = assay: Cytotoxicity against mouse L929 cells assessed as reduction in cell viability after 72 hrs by MTT assay; format: cell-based; settings: L929, 72 h; method in brief: as §1
HL-60 = assay: Cytotoxicity against human HL-60 cells assessed as reduction in cell viability after 72 hrs by MTT assay; format: functional, cell-based; settings: HL-60, 72 h
Method in brief: as §1, with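 “CO2.” for “CO2. Seeding per well was 0.1 × 10^6 for leukaemia, PC3, L929 and NCI-H460, and 0.7 × 10^5 for HCT-116.”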

PC-3 = assay: Cytotoxicity against human PC-3 cells assessed as reduction in cell viability after 72 hrs by MTT assay; format: functional, cell-based; settings: PC-3, 72 h; method in brief: as §1
[14] = Selectivity index, ratio of IC50 for mouse L929 cells to IC50 for human K-562 cells after 72 hrs by MTT assay; format: toxicity; settings: L929 cells versus K-562 cells, read-out: Ratio IC50; method in brief: as §2
K562 [15] = assay: Induction of reactive oxygen species generation in human K562 cells at 40 uM measured after 1 hr by H2DCFDA probe-based flow cytometry; format: functional, cell-based; method in brief: as §3

Compound	selectivity ratio [1]	selectivity ratio [2]	CC50 at 24 h [3] [µM]	IC50 (Trypanosoma cruzi [4]) [µM]	IC50 (Trypanosoma cruzi [5]) [µM]	IC50 (K562 [6]) [µM]	selectivity ratio at 72 h [7]	IC50 (HCT-116) [µM]	Activity (K562 [8])	IC50 (NCI-H460) [µM]	IC50 [9] [µM]	Ratio IC50 [10]	selectivity ratio at 72 h [11]	selectivity ratio at 72 h [12]	selectivity ratio at 72 h [13]	IC50 (L929) [µM]	IC50 (HL-60) [µM]	IC50 (PC-3) [µM]	selectivity ratio at 72 h [14]	Activity (K562 [15])
O=C(Cn1ccnc1[N+](=O)[O-])NCc1ccccc1 [BENZNIDAZOLE]	> 38.6	> 413	> 4000	9.7																
Cc1ccc(S(=O)(=O)n2cc(COC3=C/C(=N\c4ccc(Br)cc4)c4ccccc4C3=O)nn2)cc1			> 100		> 500	5.4	1.9	9.25	Active	9.41	3.32	5.3	5.2	4.2	1.9	> 17.8	4.22	3.41	3.3	
O=C1C=C(Sc2ccccc2)c2ccccc2C1=O	1.52	28.4	36.9	1.3	24.3	15.7	2.2	12.8	Active	> 20	15.6	1.8	0.7	4.6	0.7	> 20	6.08	> 20	1.8	Active
C#CCOC1=C/C(=N\c2ccc(Cl)cc2)c2ccccc2C1=O						12.8	1.6	18.9	Active	16.2	16.4	1.9	2.1	2.8	1.9	> 20	11	14.6	2.4	
Cc1cccc(SC2=CC(=O)C(=O)c3ccccc32)c1	1.03	14.6	67.3	4.6	65.6	16.2	1.8	19.6		> 20	12.7	2.8	1	6.6	1	> 20	5.42	> 20	2.2	
Cc1ccc(S(=O)(=O)n2cc(COC3=C/C(=N\c4ccccc4)c4ccccc4C3=O)nn2)cc1	> 6.19		80.8		> 500	12.2	3.8	5.37		7.22	3.67	5.6	1	3.1	2.9	> 20	6.71	> 20	1.7	
COc1ccc(SC2=CC(=O)C(=O)c3ccccc32)cc1	0.37	10.6	41.5	3.9	112	13.3	1	> 20		> 20	> 20	1	1	3.6	1	> 20	9.38	> 20	2.5	
Cc1ccc(SC2=CC(=O)C(=O)c3ccccc32)cc1	0.92	23.9	81.4	3.4	88.7	14.9	1.3	> 20		> 20	12.8	2.1	0.8	6.6	0.8	> 20	4.14	> 20	1.8	
